Tests used:
[1] = biological target: T1, Amine oxidase [flavin-containing] A (Homo sapiens, UniProt P21397); assay: Inhibition of human recombinant MAOA expressed in baculovirus-infected BTI insect cells assessed as conversion of p-tyramine into p-hydroxyphenyl-acetaldehyde at 100 uM after 15 mins by fluorimetric assay; conditions: 0.25 h
T1 sequence (P21397 whole entry): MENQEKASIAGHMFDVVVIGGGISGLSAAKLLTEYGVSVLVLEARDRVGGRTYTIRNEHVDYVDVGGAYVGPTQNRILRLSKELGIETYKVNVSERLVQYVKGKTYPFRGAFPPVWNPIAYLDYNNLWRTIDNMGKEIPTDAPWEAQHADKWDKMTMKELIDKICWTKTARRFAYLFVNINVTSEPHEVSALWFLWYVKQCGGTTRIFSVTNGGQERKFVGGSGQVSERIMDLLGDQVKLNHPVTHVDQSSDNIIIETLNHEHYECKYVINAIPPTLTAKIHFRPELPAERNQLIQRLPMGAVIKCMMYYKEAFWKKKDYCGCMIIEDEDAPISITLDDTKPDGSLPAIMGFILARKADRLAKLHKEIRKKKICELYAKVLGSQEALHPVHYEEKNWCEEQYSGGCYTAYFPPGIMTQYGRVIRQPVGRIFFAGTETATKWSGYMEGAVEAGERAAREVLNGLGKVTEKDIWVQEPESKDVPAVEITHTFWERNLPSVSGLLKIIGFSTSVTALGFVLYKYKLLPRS
In short: (§1)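 Recombinant hMAO-A or hMAO-B was adjusted to the same velocity (165 pmol p-tyramine/min; specific activity 150 nmol/min/mg for A, 22 for B). Enzyme and drug in 0.05 M sodium phosphate pH 7.4 were preincubated 15 min at 37 °C. Amplex Red, 1 U/mL HRP and 1 mM p-tyramine (final) were added, and resorufin fluorescence was read at 37 °C. Values were background-subtracted against enzyme-free blanks with vehicle controls.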

[2] = biological target: T2, Amine oxidase [flavin-containing] B (Homo sapiens, UniProt P27338); assay: Inhibition of human recombinant MAOB expressed in baculovirus-infected BTI insect cells assessed as using transformed p-tyramine after 15 mins by fluorimetric assay; type: single protein
T2 sequence (P27338 whole entry): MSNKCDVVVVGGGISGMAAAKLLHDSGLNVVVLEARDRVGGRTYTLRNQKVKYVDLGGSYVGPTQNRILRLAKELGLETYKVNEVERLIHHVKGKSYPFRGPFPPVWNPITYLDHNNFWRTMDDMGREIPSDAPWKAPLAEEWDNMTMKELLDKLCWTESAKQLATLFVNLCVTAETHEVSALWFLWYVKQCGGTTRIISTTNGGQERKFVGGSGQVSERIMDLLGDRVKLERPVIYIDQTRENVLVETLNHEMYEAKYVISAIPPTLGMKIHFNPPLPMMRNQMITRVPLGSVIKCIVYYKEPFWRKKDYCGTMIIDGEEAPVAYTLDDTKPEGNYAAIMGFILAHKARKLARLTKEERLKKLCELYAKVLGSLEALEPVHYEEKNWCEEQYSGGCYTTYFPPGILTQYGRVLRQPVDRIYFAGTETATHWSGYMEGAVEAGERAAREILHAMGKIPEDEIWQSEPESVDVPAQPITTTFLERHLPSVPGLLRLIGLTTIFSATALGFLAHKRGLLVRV

[3] = species on record: Homo sapiens; assay: Selectivity index, ratio of IC50 for human recombinant MAOA to IC50 for human recombinant MAOB
In short: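 The index is IC50(MAO-A)/IC50(MAO-B) from the fluorimetric Amplex Red/p-tyramine assay on recombinant human isoforms.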

[4] = biological target: T2, Amine oxidase [flavin-containing] B; assay: Inhibition of human recombinant MAOB expressed in baculovirus-infected BTI insect cells assessed as using transformed p-tyramine at 100 uM after 15 mins by fluorimetric assay; conditions: 0.25 h; in short: as §1

Compound	inhibition (INH) [1]	IC50 [2] [µM]	Ratio IC50 [3]	inhibition (INH) [4]
COc1ccc(-c2c(O)c3ccccc3oc2=O)cc1Cl	Not Active	–	–	–
COc1ccc(-c2c(O)c3cc(Cl)ccc3oc2=O)cc1	Not Active	–	–	Not Active
O=c1oc2ccccc2c(O)c1-c1ccccc1	Not Active	–	–	Not Active
COc1ccc(-c2c(O)c3ccccc3oc2=O)cc1	Not Active	69.6	> 1.4	–

Results, then the compound that gave them:

inhibition (INH) [1]	IC50 [2] [µM]	Ratio IC50 [3]	inhibition (INH) [4]	Compound
Not Active	32	> 3.1	–	COc1ccc(-c2c(O)c3cc(C)ccc3oc2=O)cc1
Not Active	2.79	> 36	–	COc1ccc(-c2c(O)c3cc(Cl)ccc3oc2=O)cc1Cl
Not Active	42.7	> 2.3	–	COc1ccc(-c2c(O)c3cc(C)ccc3oc2=O)cc1Cl

Reference: ChEMBL document CHEMBL1933016, “Hydroxycoumarins as selective MAO-B inhibitors” (Bioorg Med Chem Lett, 2012)
